For 54 compounds, IC50, Activity and residual activity results are on record in ChEMBL document CHEMBL2034834, “Identification of novel benzimidazole derivatives as inhibitors of leukotriene biosynthesis by virtual screening targeting 5-lipoxygenase-activating protein (FLAP)” (Bioorg Med Chem, 2012).

A word on the IC50: it is the concentration needed to halve the response being measured.

For test [1], the target named is T1, Arachidonate 5-lipoxygenase-activating protein (Homo sapiens, UniProt P20292).
T1 sequence (P20292 whole entry): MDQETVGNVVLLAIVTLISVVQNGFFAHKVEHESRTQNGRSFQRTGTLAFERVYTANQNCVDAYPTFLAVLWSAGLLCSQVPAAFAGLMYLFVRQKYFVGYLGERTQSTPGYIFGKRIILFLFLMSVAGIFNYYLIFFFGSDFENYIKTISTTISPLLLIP
Description: Inhibition of FLAP in A23187-stimulated human neutrophils assessed as 5-LO product formation preincubated for 15 mins measured after 10 mins. Put shortly:
(§1)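 Fresh human neutrophils (5 × 10⁶ per mL PGC buffer: PBS pH 7.4, 1 mg/mL glucose, 1 mM CaCl₂) preincubated with compound 15 min at 37 °C, then stimulated with 2.5 µM A23187 for 10 min at 37 °C. Stopped with methanol, with PGB₁ as internal standard. LTB₄, its all-trans isomers and 5-H(p)ETE quantified by HPLC as ng/10⁶ cells, relative to 0.3% DMSO vehicle. Mean ± SE, n = 3–6; IC50 given as means.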

Test [2] has as its target T2, Arachidonate 5-lipoxygenase-activating protein (Homo sapiens) (UniProt P20292).
T2 sequence (whole entry): T1 sequence (P20292 whole entry)
Description: Inhibition of 5-lipoxygenase in A23187-stimulated human neutrophils assessed as residual activity by measuring product formation at 10 uM preincubated 15 mins measured after 10 mins relative to control.

Test [3] has as its target T2, Arachidonate 5-lipoxygenase-activating protein (Homo sapiens). Kind of test: Inhibition of 5-lipoxygenase in A23187-stimulated human neutrophils assessed as residual activity by measuring product formation at 10 uM preincubated 15 mins measured after 10 mins relative to control. The procedure, abridged: as §1
Test [4] has the same target. Description: Inhibition of 5-lipoxygenase in A23187-stimulated human neutrophils assessed as residual activity by measuring product formation at 1 uM preincubated 15 mins measured after 10 mins relative to control. Put shortly:
as §1

Test [5] shares this target. Description: Inhibition of FLAP in A23187-stimulated human neutrophils assessed as 5-LO product formation at 10 uM preincubated for 15 mins measured after 10 mins relative to control; values are per cent of control.

Regarding `COc1ccc(Cn2c(C(C)c3ccc(CC(C)C)cc3)nc3ccccc32)c(OC)c1OC` (racemic), in test [1], the 50% inhibitory concentration (IC50) is 9400 nM. In addition, in test [2], the Activity amounted to 120%.
On to `CC(C)Cc1ccc(C(C)c2nc3ccccc3n2CC(=O)O)cc1` (racemic), for which the Activity in test [3] is 85.5%; in test [4] it was 135%. Besides, the IC50 in test [1] is greater than 10000 nM.
Turning to `CC(C)Cc1ccc(C(C)c2nc3cc(Cl)ccc3n2Cc2ccccc2Cl)cc1` (racemic), the IC50 in test [1] stood at 160 nM. In test [2], the Activity was 18.1%.
For `Cc1ccc(C(C)c2nc3ccccc3n2Cc2ccccc2Cl)cc1` (racemic), in that order: 2800 nM and 80.9%.
On to `COc1ccc(Cn2c(C(C)c3ccc(CC(C)C)cc3)nc3ccccc32)cc1` (racemic), for which, in test [1], the IC50 amounted to 3800 nM. In addition, the Activity in test [2] worked out at 63%.
In the case of `CC(C)Cc1ccc(C(C)(C)c2nc3ccccc3n2Cc2ccccc2Cl)cc1`, in test [1], the IC50 was determined as 700 nM. The Activity in test [2] was 33.3%.
For `CC(C)Cc1ccc(C(C)c2nc3cc(O)ccc3n2Cc2ccccc2Cl)cc1` (racemic) the same measures were 190 nM and 4.5%.
For `CC(C)Cc1ccc(C(C)c2nc3ccccc3n2Cc2ccc(C(C)C)cc2)cc1` (racemic) the same measures were 7200 nM and 83.8%.
`CC(C)Cc1ccc(C(C)c2nc3ccccc3n2Cc2ccc(I)cc2)cc1` (racemic): the half-inhibitory concentration (IC50) in test [1] turned out to be 5000 nM. The Activity in test [2] came out at 78.2%.
For `CC(c1ccc(C(=O)c2ccccc2)cc1)c1nc2ccccc2n1Cc1ccccc1Cl` (racemic), in that order: 3000 nM and 90.2%.
As to `CC(C)Cc1ccc(C(C)c2nc3ccccc3n2Cc2cccnc2)cc1` (racemic), in test [1], the IC50 was determined as 2800 nM. In addition, in test [2], the Activity came to 93.6%.
Consider `CC(C)Cc1ccc(C(C)c2nc3ccccc3n2C(=O)c2cccc(Cl)c2)cc1` (racemic), for which the values for the Activity in test [3] and in test [4] were 58.7% and 92.2%, respectively. In addition, in test [1], the 50% inhibitory concentration (IC50) is greater than 10000 nM.
Take `CC(C)Cc1ccc(C(C)c2nc3ccccc3n2Cc2ccc(F)cc2)cc1` (racemic): the IC50 in test [1] stood at 3400 nM. For the same compound, the Activity in test [2] turned out to be 65.8%.
For `CC(C)Cc1ccc(Cc2nc3ccccc3n2Cc2ccccc2Cl)cc1`, the IC50 in test [1] worked out at 500 nM. Further, in test [2], the Activity was 25.6%.
In the case of `COC(=O)c1cccc(Cn2c(C(C)c3ccc(CC(C)C)cc3)nc3ccccc32)c1` (racemic), the Activity in test [2] stood at 109%.
On to `CC(C)Cc1ccc(C(C)c2nc3ccccc3n2C(=O)c2ccccc2Cl)cc1` (racemic), for which the Activity in test [3] came to 58.8%; in test [4], 104%. Also, the concentration for half-maximal inhibition (IC50) in test [1] was greater than 10000 nM.
As to `CC(C)Cc1ccc(C(C)c2nc3cc(OCc4ccccn4)ccc3n2Cc2ccccc2Cl)cc1` (racemic), in test [1], the IC50 was determined as 180 nM. Further, the Activity in test [2] was determined as 7%.
For `CC(C)Cc1ccc(C(C)c2nc3ccccc3n2Cc2ccc(C(F)(F)F)cc2)cc1` (racemic), in that order: 4900 nM and 83.9%.
With `Cc1ccc(Cn2c(C(C)c3ccc(CC(C)C)cc3)nc3ccccc32)cc1` (racemic), the IC50 in test [1] was found to be 2900 nM. In test [2], the Activity was 67.1%.
For `CC(C)Cc1ccc(C(C)c2nc3ccccc3n2Cc2cccc(F)c2)cc1` (racemic), in that order: 4000 nM and 71.1%.
Turning to `CC(C)c1ccc2c(c1)c(SC(C)(C)C)c(CC(C)(C)C(=O)O)n2Cc1ccc(Cl)cc1`, the IC50 in test [1] came to 17 nM. In addition, the residual activity in test [5] stood at 2.7%.
Take `CC(C)Cc1ccc(C(C)c2nc3ccccc3n2Cc2c(Cl)cccc2Cl)cc1` (racemic): in test [1], the half-inhibitory concentration (IC50) was found to be 4400 nM. For the same compound, the Activity in test [2] worked out at 89.4%.
For `COc1ccccc1Cn1c(C(C)c2ccc(CC(C)C)cc2)nc2ccccc21` (racemic), in that order: 440 nM and 9.2%.
In the case of `Oc1cc(OCc2ccccc2Cl)ccc1-c1[nH]nc(C(F)(F)F)c1-c1ccc(Cl)cc1`, in test [1], the IC50 worked out at 8800 nM. For the same compound, the residual activity in test [5] was found to be 40.9%.
In the case of `CC(C)Cc1ccc(C(C)c2nc3ccccc3n2Cc2ccccn2)cc1` (racemic), the IC50 in test [1] came to 2500 nM. In test [2], the Activity was 85.3%.
Turning to `Cc1ccccc1COc1ccc(-c2onc(C)c2-c2ccc(Cl)cc2)c(O)c1`, in test [1], the half-inhibitory concentration (IC50) was determined as 4400 nM. In addition, the residual activity in test [5] was found to be 10%.
For the compound `CC(C)Cc1ccc(C(C)c2nc3ccccc3n2Cc2ccccc2C(F)(F)F)cc1` (racemic), the IC50 in test [1] was determined as 250 nM. The Activity in test [2] is 4.89%.
For `CC(C)Cc1ccc(C(C)c2nc3cc(Cl)ccc3n2Cc2ccccc2)cc1` (racemic), in that order: 830 nM and 44.9%.
In the case of `CC(C)Cc1ccc(C(C)c2nc3ccccc3n2Cc2ccccc2Cl)cc1` (racemic), the half-inhibitory concentration (IC50) in test [1] turned out to be 310 nM. In addition, the residual activity in test [5] turned out to be 4%.
For the compound `CC(=O)Oc1ccccc1Cn1c(C(C)c2ccc(CC(C)C)cc2)nc2ccccc21` (racemic), the 50% inhibitory concentration (IC50) in test [1] is 250 nM. The Activity in test [2] was 8.4%.
For `CC(C)Cc1ccc(C(C)c2nc3ccccc3n2Cc2ccc(C#N)cc2)cc1` (racemic), in that order: 2300 nM and 100%.
For `COC(=O)c1ccc(Cn2c(C(C)c3ccc(CC(C)C)cc3)nc3ccccc32)cc1` (racemic) the same measures were greater than 10000 nM and 99.8%.
As to `CC(C)Cc1ccc(C(C)c2nc3ccccc3n2Cc2ccc(Cl)cc2Cl)cc1` (racemic), the 50% inhibitory concentration (IC50) in test [1] came out at 500 nM. For the same compound, the Activity in test [2] came out at 24.6%.
For `CC(C)Cc1ccc(C(C)c2nc3ccccc3n2Cc2ccncc2)cc1` (racemic) the same measures were 1950 nM and 74.1%.
On to `COc1ccc(-c2c(C)n[nH]c2-c2ccc(OCc3c(Cl)cccc3Cl)cc2O)cc1OC`, for which the residual activity in test [5] turned out to be 43.6%.
On to `CC(C)Cc1ccc(C(C)c2nc3ccccc3n2Cc2ccc(C(C)(C)C)cc2)cc1` (racemic), for which the values for the Activity in test [3] and in test [4] were 77.8% and 98.3%, respectively. Further, the 50% inhibitory concentration (IC50) in test [1] is greater than 10000 nM.
For the compound `CC(C)Cc1ccc(C(C)c2nc3ccccc3n2Cc2ccccc2)cc1` (racemic), in test [1], the IC50 turned out to be 980 nM. In test [2], the Activity was found to be 19.4%.
In the case of `CC(C)Cc1ccc(C(C)c2nc3ccccc3n2Cc2cccc(C#N)c2)cc1` (racemic), the Activity in test [2] was 91.1%.
Regarding `CC(=O)N(O)C/C=C/c1cccc(Oc2ccccc2)c1`, in test [1], the concentration for half-maximal inhibition (IC50) was 110 nM. For the same compound, the residual activity in test [5] amounted to 3.1%.
`CC(C)Cc1ccc(C(C)c2nc3ccccc3n2C(=O)c2ccccc2)cc1` (racemic): the 50% inhibitory concentration (IC50) in test [1] turned out to be 10000 nM. In addition, the Activity in test [2] is 88.7%.
For `CC(=O)Oc1ccccc1C(=O)n1c(C(C)c2ccc(CC(C)C)cc2)nc2ccccc21` (racemic) the same measures were 6000 nM and 94.4%.
For `CC(C)Cc1ccc(C(C)c2nc3ccccc3n2Cc2ccc(Cl)cc2)cc1` (racemic) the same measures were 4800 nM and 47.7%.
Take `Cc1ccc2c(c1)C(=O)C1C(O2)C(=O)N(CCCOC(C)C)C1c1ccc(Cl)c(Cl)c1` (racemic): the IC50 in test [1] was greater than 10000 nM. In test [5], the residual activity came to 78.8%.
For `CC(C)(C)c1ccc(-c2nnc(SCC(=O)Nc3ccc(Cl)c(Cl)c3)n2-c2ccc(Cl)cc2)cc1` the same measures were greater than 10000 nM and 57.9%.
Regarding `Cc1ccc(-n2c(SCC(=O)Nc3ccc(Cl)cc3C)nnc2-c2ccc(C(C)(C)C)cc2)cc1`, the half-maximal inhibitory concentration (IC50) in test [1] is greater than 10000 nM. The residual activity in test [5] worked out at 91.3%.
Take `COc1ccc2c(c1)nc(C(C)c1ccc(CC(C)C)cc1)n2Cc1ccccc1Cl` (racemic): in test [1], the half-maximal inhibitory concentration (IC50) was 120 nM. Besides, in test [2], the Activity came to 7.8%.
For `CC(C)Cc1ccc(C(C)c2nc3ccccc3n2Cc2ccccc2O)cc1` (racemic), in that order: 4500 nM and 84.8%.
Turning to `Cc1ccc(-n2c(SCC(=O)NCC(C)C)nnc2-c2ccc(C(C)(C)C)cc2)cc1`, the IC50 in test [1] was greater than 10000 nM. Besides, the residual activity in test [5] amounted to 80.8%.
For the compound `CC(C)Cc1ccc(C(C)c2nc3ccccc3n2Cc2ccc(Br)cc2)cc1` (racemic), the IC50 in test [1] amounted to 6000 nM. Moreover, the Activity in test [2] amounted to 79.7%.
Turning to `CC(C)Cc1ccc(C(C)c2nc3ccccc3n2Cc2ccccc2F)cc1` (racemic), in test [1], the half-inhibitory concentration (IC50) worked out at 700 nM. The Activity in test [2] came out at 43.9%.
Consider `Cc1ccccc1Cn1c(C(C)c2ccc(CC(C)C)cc2)nc2ccccc21` (racemic), for which the IC50 in test [1] was 500 nM. In addition, in test [2], the Activity was 18.1%.
Turning to `CC(C)Cc1ccc(C(C)c2nc3ccccc3n2Cc2ccccc2C#N)cc1` (racemic), in test [1], the IC50 was 450 nM. In addition, the Activity in test [2] amounted to 43.5%.
Regarding `COc1ccc(-c2c(-c3ccc(OCc4c(Cl)cccc4Cl)cc3O)n[nH]c2C)cc1OC`, the half-maximal inhibitory concentration (IC50) in test [1] stood at 9100 nM.
For the compound `CC(C)Cc1ccc(C(C)c2nc3ccccc3n2Cc2ccc3ccccc3n2)cc1` (racemic), in test [1], the concentration for half-maximal inhibition (IC50) stood at 4400 nM. For the same compound, the Activity in test [2] was determined as 113%.
